Measurements gathered from unrelated publications.
Target: Insulin receptor (INSR, Homo sapiens, UniProt P06213)

CC(=O)N1CCC(c2ccc(C(=O)NC3=NCCN3)cc2C(F)(F)F)CC1  remaining binding (cell-free assay, competition with immobilised ligand; 1 µM): 100%
O=C(c1ccc(Nc2ncc(Cl)c(-c3cc4ccccc4s3)n2)cc1)N1CCC(N2CCCC2)CC1  remaining binding (binding, competition with immobilised ligand; 1 µM): 6.1%
O=C(NCC1CCOCC1)c1n[nH]cc1NC(=O)c1c(F)cccc1F  remaining binding (binding, competition with immobilised ligand; 1 µM): 100%
c1cnn2ncc(-c3ccnc(N4CCC45COC5)n3)c2c1  remaining binding (binding; 1 µM): 73%
N#Cc1ccccc1CSc1nnc2c(n1)[nH]c1ccccc12  remaining binding (binding, competition with immobilised ligand; 10 µM): 88%
FC(F)(F)Oc1cccc(-c2cnc3ccc(-c4ccncc4)nn23)c1  remaining binding (cell-free assay, competition with immobilised ligand; 5 µM): 88%
C[C@H]1CCN(c2nccc(-c3cnn4ncccc34)n2)C1  remaining binding (binding; 1 µM): 69%
O=C(NCCCN1CCOCC1)c1ccc(Nc2ncc(Cl)c(-c3ccc(Cl)s3)n2)cc1  remaining binding (binding, competition with immobilised ligand; 1 µM): 29%
Cc1cnn2ncc(-c3ccnc(N(C)C)n3)c2c1  remaining binding (binding; 1 µM): 68%
CCN1CCN(Cc2ccc(C(=O)Nc3ccc(C)c(Oc4ccc5c(c4)CC(=O)N5)c3)cc2C(F)(F)F)CC1  remaining binding (binding, competition with immobilised ligand; 1 µM): 77%
CC1CCCN1c1nccc(-c2cnn3ncccc23)n1 (stereo not shown)  remaining binding (binding; 1 µM): 86%
O=C(Nc1cccnn1)N1CCC(=Cc2cccc(Oc3ccc(C(F)(F)F)cn3)c2)CC1  remaining binding (cell-free assay, competition with immobilised ligand; 1 µM): 100%
N[C@H]1CCN(c2nccc(-c3cnn4ncccc34)n2)C1  remaining binding (binding; 1 µM): 85%
CS(=O)(=O)NCC[C@H](NC(=O)c1cncc2c1cnn2-c1ccc(F)cc1)c1ccnc(S(C)(=O)=O)c1  remaining binding (cell-free assay, competition with immobilised ligand; 1 µM): 92%
C[C@@H]1CN(c2ccc3ncc(-c4ccc5[nH]nc(C6CC6)c5c4)n3n2)C[C@H](C)O1  remaining binding (binding, competition with immobilised ligand; 50 nM): 100%
Nc1c(C(=O)NCc2ccc(C(=O)NCCCC3CCCCC3)cc2)cnn1-c1ccccc1  remaining binding (cell-free assay, competition with immobilised ligand; 0.1 µM): 100%
F[C@@H]1CCN(c2nccc(-c3cnn4ncccc34)n2)C1  remaining binding (binding; 1 µM): 91%
Cn1nc(C(F)(F)F)cc1-c1cnc(N2CCc3cc(S(=O)(=O)Nc4c(F)cc(Cl)cc4F)cc(N4CCCC4=O)c32)nc1  remaining binding (cell-free assay, competition with immobilised ligand; 1 µM): 89%
COc1cnc(Nc2cccc(S(N)(=O)=O)c2)nc1N1CCN(c2ccccc2)CC1  remaining binding (binding, competition with immobilised ligand; 1 µM): 81%
CN([C@@H]1CCc2c(CC(=O)O)c3ccccc3n2C1)S(=O)(=O)c1ccc(F)cc1  remaining binding (cell-free assay, competition with immobilised ligand; 1 µM): 100%
CN(C)c1nccc(-c2cnc3ncccn23)n1  remaining binding (binding; 1 µM): 70%
CCC(=O)N[C@H]1CC[C@@H](C(=O)N(C)c2ccc(-c3nc4ccccc4o3)cc2)C1  remaining binding (cell-free assay, competition with immobilised ligand; 1 µM): 91%
c1cncc(-c2cccc(Nc3nccc(NC4CCCCC4)n3)c2)c1  remaining binding (binding, competition with immobilised ligand; 10 µM): 27%
CCCOc1ccc([C@@H]2[C@@H](C(=O)O)[C@H](c3ccc4c(c3)OCO4)CN2CC(=O)Nc2c(CC)cccc2CC)cc1  remaining binding (cell-free assay, competition with immobilised ligand; 1 µM): 89%
O=C(NCCCN1CCOCC1)c1ccc(Nc2nccc(-c3cc4ccccc4s3)n2)cc1  remaining binding (binding, competition with immobilised ligand; 1 µM): 95%
